According to ChEMBL document CHEMBL4689842, “EUbOPEN Chemogenomics Library wave 1” (2021):

System: U2OS
Experiment: Multiplex assay against U2OS
Format: toxicity, cell-based
Conditions: human
Summary of the method: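 At seeding, live cells were stained with Hoechst33342, BioTracker Green Microtubule Cytoskeleton Dye, MitoTracker Red and Annexin V Alexa Fluor 680. After compound addition they were imaged on a CQ1 microscope at 37°C and 5% CO2, and CellPathfinder machine-learning gating sorted them into Hoechst high-intensity objects or normal cells, with normal cells further split into healthy, pyknosed or fragmented nuclei and pyknosed cells into mitotic or apoptotic. Tubulin, mitochondrial-mass and membrane-permeability phenotypes are given as per cents of cells with healthy nuclei.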

[1] = 12 h, 1 µM, compound concentration 1 uM, replicate 1
[2] = 12 h, 1 µM, compound concentration 1 uM, replicate 2
[3] = 12 h, 10 µM, compound concentration 10 uM, replicate 1
[4] = 12 h, 10 µM, compound concentration 10 uM, replicate 2
[5] = 24 h, 1 µM, compound concentration 1 uM, replicate 1
[6] = 24 h, 1 µM, compound concentration 1 uM, replicate 2
[7] = 24 h, 10 µM, compound concentration 10 uM, replicate 1
[8] = 24 h, 10 µM, compound concentration 10 uM, replicate 2

Structure (SMILES): Cc1nc(-c2cn3c(n2)-c2ccc(-c4cnn(C(C)(C)C(N)=O)c4)cc2OCC3)n(C(C)C)n1 [TASELISIB]
- Population Apoptotic (%) [1]: 54%
- Population Fragmented Nuclei (%) [1]: 3%
- Population Healthy Nuclei (%) [1]: 84%
- Population Hoechst High Intensity Objects (%) [1]: 2%
- Population Membrane Permeable-Phenotype (%) [1]: 16%
- Population Mitochondria Different-Phenotype (%) [1]: 10%
- Population Mitotic Cells (%) [1]: 45%
- Population Normal (%) [1]: 97%
- Population Pyknosed Nuclei (%) [1]: 11%
- Population Tubulin-Different-Phenotype (%) [1]: 9%
- Total Cell Count [1]: 181
- Population Apoptotic (%) [2]: 16%
- Population Fragmented Nuclei (%) [2]: 12%
- Population Healthy Nuclei (%) [2]: 77%
- Population Hoechst High Intensity Objects (%) [2]: 12%
- Population Membrane Permeable-Phenotype (%) [2]: 27%
- Population Mitochondria Different-Phenotype (%) [2]: 20%
- Population Mitotic Cells (%) [2]: 83%
- Population Normal (%) [2]: 87%
- Population Pyknosed Nuclei (%) [2]: 9%
- Population Tubulin-Different-Phenotype (%) [2]: 25%
- Total Cell Count [2]: 89
- Population Apoptotic (%) [3]: 44%
- Population Fragmented Nuclei (%) [3]: 5%
- Population Healthy Nuclei (%) [3]: 89%
- Population Hoechst High Intensity Objects (%) [3]: 2%
- Population Membrane Permeable-Phenotype (%) [3]: 12%
- Population Mitochondria Different-Phenotype (%) [3]: 19%
- Population Mitotic Cells (%) [3]: 55%
- Population Normal (%) [3]: 97%
- Population Pyknosed Nuclei (%) [3]: 5%
- Population Tubulin-Different-Phenotype (%) [3]: 24%
- Total Cell Count [3]: 166
- Population Apoptotic (%) [4]: 55%
- Population Fragmented Nuclei (%) [4]: 9%
- Population Healthy Nuclei (%) [4]: 78%
- Population Hoechst High Intensity Objects (%) [4]: 16%
- Population Membrane Permeable-Phenotype (%) [4]: 18%
- Population Mitochondria Different-Phenotype (%) [4]: 12%
- Population Mitotic Cells (%) [4]: 44%
- Population Normal (%) [4]: 83%
- Population Pyknosed Nuclei (%) [4]: 12%
- Population Tubulin-Different-Phenotype (%) [4]: 12%
- Total Cell Count [4]: 65
- Population Apoptotic (%) [5]: 40%
- Population Fragmented Nuclei (%) [5]: 6%
- Population Healthy Nuclei (%) [5]: 80%
- Population Hoechst High Intensity Objects (%) [5]: 4%
- Population Membrane Permeable-Phenotype (%) [5]: 15%
- Population Mitotic Cells (%) [5]: 59%
- Population Normal (%) [5]: 95%
- Population Pyknosed Nuclei (%) [5]: 13%
- Population Tubulin-Different-Phenotype (%) [5]: 12%
- Total Cell Count [5]: 240
- Population Apoptotic (%) [6]: 27%
- Population Fragmented Nuclei (%) [6]: 20%
- Population Healthy Nuclei (%) [6]: 64%
- Population Hoechst High Intensity Objects (%) [6]: 6%
- Population Membrane Permeable-Phenotype (%) [6]: 21%
- Population Mitochondria Different-Phenotype (%) [6]: 6%
- Population Mitotic Cells (%) [6]: 72%
- Population Normal (%) [6]: 93%
- Population Pyknosed Nuclei (%) [6]: 15%
- Population Tubulin-Different-Phenotype (%) [6]: 29%
- Total Cell Count [6]: 91
- Population Apoptotic (%) [7]: 27%
- Population Healthy Nuclei (%) [7]: 91%
- Population Hoechst High Intensity Objects (%) [7]: 1%
- Population Mitochondria Different-Phenotype (%) [7]: 11%
- Population Mitotic Cells (%) [7]: 72%
- Population Normal (%) [7]: 98%
- Population Pyknosed Nuclei (%) [7]: 4%
- Population Tubulin-Different-Phenotype (%) [7]: 26%
- Total Cell Count [7]: 168
- Population Apoptotic (%) [8]: 60%
- Population Fragmented Nuclei (%) [8]: 4%
- Population Healthy Nuclei (%) [8]: 83%
- Population Hoechst High Intensity Objects (%) [8]: 4%
- Population Membrane Permeable-Phenotype (%) [8]: 13%
- Population Mitochondria Different-Phenotype (%) [8]: 15%
- Population Mitotic Cells (%) [8]: 40%
- Population Normal (%) [8]: 95%
- Population Pyknosed Nuclei (%) [8]: 11%
- Population Tubulin-Different-Phenotype (%) [8]: 20%
- Total Cell Count [8]: 67

Structure (SMILES): Cc1nc(Nc2n[nH]c3c2CN(C(=O)N[C@H](CN(C)C)c2ccccc2)C3(C)C)c2sccc2n1 [PF-03758309]
- Population Apoptotic (%) [1]: 47%
- Population Fragmented Nuclei (%) [1]: 9%
- Population Healthy Nuclei (%) [1]: 79%
- Population Hoechst High Intensity Objects (%) [1]: 2%
- Population Membrane Permeable-Phenotype (%) [1]: 9%
- Population Mitochondria Different-Phenotype (%) [1]: 21%
- Population Mitotic Cells (%) [1]: 52%
- Population Normal (%) [1]: 97%
- Population Pyknosed Nuclei (%) [1]: 11%
- Population Tubulin-Different-Phenotype (%) [1]: 21%
- Total Cell Count [1]: 234
- Population Apoptotic (%) [2]: 20%
- Population Fragmented Nuclei (%) [2]: 10%
- Population Healthy Nuclei (%) [2]: 78%
- Population Hoechst High Intensity Objects (%) [2]: 15%
- Population Membrane Permeable-Phenotype (%) [2]: 5%
- Population Mitochondria Different-Phenotype (%) [2]: 18%
- Population Mitotic Cells (%) [2]: 80%
- Population Normal (%) [2]: 84%
- Population Pyknosed Nuclei (%) [2]: 10%
- Population Tubulin-Different-Phenotype (%) [2]: 24%
- Total Cell Count [2]: 118
- Population Apoptotic (%) [3]: 53%
- Population Fragmented Nuclei (%) [3]: 16%
- Population Healthy Nuclei (%) [3]: 54%
- Population Hoechst High Intensity Objects (%) [3]: 3%
- Population Membrane Permeable-Phenotype (%) [3]: 18%
- Population Mitochondria Different-Phenotype (%) [3]: 37%
- Population Mitotic Cells (%) [3]: 46%
- Population Normal (%) [3]: 97%
- Population Pyknosed Nuclei (%) [3]: 28%
- Population Tubulin-Different-Phenotype (%) [3]: 75%
- Total Cell Count [3]: 173
- Population Apoptotic (%) [4]: 75%
- Population Fragmented Nuclei (%) [4]: 20%
- Population Healthy Nuclei (%) [4]: 63%
- Population Hoechst High Intensity Objects (%) [4]: 18%
- Population Membrane Permeable-Phenotype (%) [4]: 12%
- Population Mitochondria Different-Phenotype (%) [4]: 59%
- Population Mitotic Cells (%) [4]: 25%
- Population Normal (%) [4]: 81%
- Population Pyknosed Nuclei (%) [4]: 16%
- Population Tubulin-Different-Phenotype (%) [4]: 85%
- Total Cell Count [4]: 112
- Population Apoptotic (%) [5]: 58%
- Population Fragmented Nuclei (%) [5]: 11%
- Population Healthy Nuclei (%) [5]: 80%
- Population Hoechst High Intensity Objects (%) [5]: 3%
- Population Membrane Permeable-Phenotype (%) [5]: 17%
- Population Mitochondria Different-Phenotype (%) [5]: 19%
- Population Mitotic Cells (%) [5]: 41%
- Population Normal (%) [5]: 96%
- Population Pyknosed Nuclei (%) [5]: 8%
- Population Tubulin-Different-Phenotype (%) [5]: 25%
- Total Cell Count [5]: 292
- Population Apoptotic (%) [6]: 38%
- Population Fragmented Nuclei (%) [6]: 16%
- Population Healthy Nuclei (%) [6]: 71%
- Population Hoechst High Intensity Objects (%) [6]: 13%
- Population Membrane Permeable-Phenotype (%) [6]: 12%
- Population Mitochondria Different-Phenotype (%) [6]: 29%
- Population Mitotic Cells (%) [6]: 61%
- Population Normal (%) [6]: 86%
- Population Pyknosed Nuclei (%) [6]: 12%
- Population Tubulin-Different-Phenotype (%) [6]: 33%
- Total Cell Count [6]: 121
- Population Apoptotic (%) [7]: 78%
- Population Fragmented Nuclei (%) [7]: 25%
- Population Healthy Nuclei (%) [7]: 38%
- Population Hoechst High Intensity Objects (%) [7]: 12%
- Population Membrane Permeable-Phenotype (%) [7]: 44%
- Population Mitochondria Different-Phenotype (%) [7]: 64%
- Population Mitotic Cells (%) [7]: 21%
- Population Normal (%) [7]: 88%
- Population Pyknosed Nuclei (%) [7]: 36%
- Population Tubulin-Different-Phenotype (%) [7]: 88%
- Total Cell Count [7]: 202
- Population Apoptotic (%) [8]: 85%
- Population Fragmented Nuclei (%) [8]: 19%
- Population Healthy Nuclei (%) [8]: 50%
- Population Hoechst High Intensity Objects (%) [8]: 25%
- Population Membrane Permeable-Phenotype (%) [8]: 38%
- Population Mitochondria Different-Phenotype (%) [8]: 82%
- Population Mitotic Cells (%) [8]: 14%
- Population Normal (%) [8]: 74%
- Population Pyknosed Nuclei (%) [8]: 30%
- Population Tubulin-Different-Phenotype (%) [8]: 82%
- Total Cell Count [8]: 121
